Assay results of several laboratories.
pIC50: −log10 of the molar value.
Observed: cell growth or viability

| Compound | cell line | technique | time | measurement | result |
| --- | --- | --- | --- | --- | --- |
| N.N.[Cl][Pt][Cl] | MGC-803 | MTT | 24 h | pIC50 | 4.53 |
| CC1=C(O)C(=O)C=C2C1=CC=C1[C@@]2(C)CC[C@@]2(C)[C@@H]3C[C@](C)(C(=O)OCCCn4cc(C=O)c5ccccc54)CC[C@]3(C)CC[C@]12C | MGC-803 | MTT | 48 h | pIC50 | 6.47 |
| Cc1cc(N(CCO)CCO)ccc1C=O | A498 |  |  | IC50 | > 10 µg/mL |
| COc1ccc2c(c1)[nH]c1c(C)nccc12 | PC-12 | MTT | 48 h | pIC50 | 4.75 |
| C[C@H]1CN(c2ccncc2NC(=O)c2ccc(F)c(-c3c(F)cccc3F)n2)C[C@@H](N)[C@@H]1O | MM1.S | thymidine uptake | 72 h | GI50 | 22 nM |
| N.N.[Cl][Pt][Cl] | SW480 | MTT | 48 h | pIC50 | 4.87 |
| Cc1cc(N(CCOS(C)(=O)=O)CCOS(C)(=O)=O)ccc1C=O | A498 |  |  | IC50 | 0.0463 µg/mL |
| CC1=C(O)C(=O)C=C2C1=CC=C1[C@@]2(C)CC[C@@]2(C)[C@@H]3C[C@](C)(C(=O)O)CC[C@]3(C)CC[C@]12C | MGC-803 | MTT | 48 h | pIC50 | 6.46 |
| Cc1cccc(-n2ncc(Cl)c(Cl)c2=O)c1 | NCI-H2030 | resazurin | 96 h | pIC50 | 6.57 |
